Results on 14 molecules are retold here after ChEMBL document CHEMBL4049453, “Discovery of Mixed Pharmacology Melanocortin-3 Agonists and Melanocortin-4 Receptor Tetrapeptide Antagonist Compounds (TACOs) Based on the Sequence Ac-Xaa1-Arg-(pI)DPhe-Xaa4-NH2” (J Med Chem, 2017).

Calls of active or inactive are those of the source. The rule behind the calls is not given here. Non-standard residues stand in square brackets, D forms with d. Residues, ends and D or L forms follow the SMILES beside them. Bip = N[C@@H](Cc1ccc(-c2ccccc2)cc1)C(=O)O; dPhe(4-I) = N[C@H](Cc1ccc(I)cc1)C(=O)O; 2Nal = N[C@@H](Cc1ccc2ccccc2c1)C(=O)O; Bta = N[C@@H](Cc1csc2ccccc12)C(=O)O

The target in one experiment is Melanocortin receptor 4 (Mus musculus, UniProt P56450). The experiment is described as follows: Agonist activity at mouse MC4R expressed in HEK293 cells assessed as induction of cAMP accumulation up to 100 uM after 2 hrs by alpha screen assay relative to NDP-MSH. The experiment is classed as cell-based. Particulars: read-out: Activity. On the technique in general: Changes in cAMP serve as a functional read-out for many G protein-coupled receptors.
Sequence of Melanocortin receptor 4 (P56450 whole entry): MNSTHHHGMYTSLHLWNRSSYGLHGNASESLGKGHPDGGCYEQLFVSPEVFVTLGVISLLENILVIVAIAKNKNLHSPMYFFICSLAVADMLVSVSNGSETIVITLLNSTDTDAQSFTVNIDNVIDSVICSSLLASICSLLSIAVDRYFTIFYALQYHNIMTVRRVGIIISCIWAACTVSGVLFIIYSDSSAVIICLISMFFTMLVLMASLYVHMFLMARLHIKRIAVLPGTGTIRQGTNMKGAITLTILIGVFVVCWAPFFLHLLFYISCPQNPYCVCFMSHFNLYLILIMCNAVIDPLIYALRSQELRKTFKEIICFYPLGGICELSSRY

Experiment [1] addresses Melanocortin receptor 4 (Mus musculus) (UniProt P56450). Nature of the experiment: Antagonist activity at mouse MC4R expressed in HEK293 cells assessed as inhibition of NDP-MSH induced-cAMP accumulation up to 10 uM after 2 hrs by alpha screen assay. The format is functional, cell-based. In outline: (§1)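 mouse MC3R or MC4R in stably transfected HEK293 cells, AlphaScreen cAMP assay (IBMX stimulation buffer, 2 h RT incubation, then 2 h with donor-bead lysis mix). […] Run in triplicate.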

The target of experiment [2] is Melanocortin receptor 3 (Mus musculus) (UniProt P33033). Nature of the experiment: Antagonist activity at mouse MC3R expressed in HEK293 cells assessed as inhibition of NDP-MSH induced-cAMP accumulation up to 10 uM after 2 hrs by alpha screen assay. The format is functional, cell-based. Put shortly:
as §1

Sequence of Melanocortin receptor 3 (Mus musculus) (P33033 whole entry): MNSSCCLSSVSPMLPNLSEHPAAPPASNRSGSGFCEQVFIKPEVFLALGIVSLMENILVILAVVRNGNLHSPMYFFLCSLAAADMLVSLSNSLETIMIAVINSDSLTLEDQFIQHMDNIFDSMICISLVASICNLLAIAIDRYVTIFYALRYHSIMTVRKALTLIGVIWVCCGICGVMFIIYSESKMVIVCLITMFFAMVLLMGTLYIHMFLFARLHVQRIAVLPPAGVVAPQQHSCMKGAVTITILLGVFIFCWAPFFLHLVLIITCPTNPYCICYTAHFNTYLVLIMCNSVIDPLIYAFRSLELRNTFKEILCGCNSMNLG
Sequence of Melanocortin receptor 4 (Mus musculus) (P56450 whole entry): as the sequence (P56450 whole entry) above

`CC(=O)N[C@@H](Cc1ccc(-c2ccccc2)cc1)C(=O)N[C@@H](CCCNC(=N)N)C(=O)N[C@H](Cc1ccc(I)cc1)C(=O)N[C@@H](Cc1csc2ccccc12)C(N)=O` (Ac-[Bip]R[dPhe(4-I)][Bta]-NH2): the Emax on Melanocortin receptor 4 is less than 20%. The inhibition entry in experiment [1] was “inactive”.

`CC(=O)N[C@@H](Cc1ccc(-c2ccccc2)cc1)C(=O)N[C@@H](CCCNC(=N)N)C(=O)N[C@H](Cc1ccc(I)cc1)C(=O)NC(Cc1ccccc1)C(N)=O` (stereo in doubt): the Emax on Melanocortin receptor 4 is less than 20%. Besides, the inhibition result in experiment [2] is “inactive”. Turning to `CC(=O)N[C@@H](Cc1ccc(-c2ccccc2)cc1)C(=O)N[C@@H](CCCNC(=N)N)C(=O)N[C@H](Cc1ccc(I)cc1)C(=O)N1Cc2ccccc2C[C@H]1C(N)=O` (HELM PEPTIDE1{[ac].[O=C([C@H](Cc1ccc(-c2ccccc2)cc1)N[*:1])[*:2]].R.[O=C([C@@H](Cc1ccc(I)cc1)N[*:1])[*:2]].[Tic].[am]}$$$$V2.0), the Emax at Melanocortin receptor 4 was less than 20%. On the same count and under the same terms, in the case of `CC(=O)N[C@@H](CCCNC(=N)N)C(=O)N[C@@H](CCCNC(=N)N)C(=O)N[C@H](Cc1ccc(I)cc1)C(=O)NC(Cc1ccccc1)C(N)=O` (stereo in doubt) it was less than 20%. For the molecule `CC(=O)NC(Cc1ccccc1)C(=O)N[C@@H](CCCNC(=N)N)C(=O)N[C@H](Cc1ccc(I)cc1)C(=O)N[C@@H](Cc1csc2ccccc12)C(N)=O` (stereo in doubt), on Melanocortin receptor 4, the Emax was less than 20%. Turning to `CC(=O)N[C@@H](Cc1ccc2ccccc2c1)C(=O)N[C@@H](CCCNC(=N)N)C(=O)N[C@H](Cc1ccc(I)cc1)C(=O)N[C@@H](Cc1csc2ccccc12)C(N)=O` (Ac-[2Nal]R[dPhe(4-I)][Bta]-NH2), on Melanocortin receptor 4, the Emax was less than 20%.

Take `CC(=O)NC(Cc1ccccc1)C(=O)N[C@@H](CCCNC(=N)N)C(=O)N[C@H](Cc1ccc(I)cc1)C(=O)N[C@@H](Cc1ccc2ccccc2c1)C(N)=O` (stereo in doubt): at Melanocortin receptor 4, the Emax is less than 20%. In addition, in experiment [2], the inhibition result was “inactive”.

Regarding `CC(=O)N1Cc2ccccc2C[C@H]1C(=O)N[C@@H](CCCNC(=N)N)C(=O)N[C@H](Cc1ccc(I)cc1)C(=O)N[C@H](Cc1ccc2ccccc2c1)C(N)=O` (HELM PEPTIDE1{[ac].[Tic].R.[O=C([C@@H](Cc1ccc(I)cc1)N[*:1])[*:2]].[O=C([C@@H](Cc1ccc2ccccc2c1)N[*:1])[*:2]].[am]}$$$$V2.0), the inhibition entry in experiment [2] and in experiment [1] was “inactive” throughout. Regarding `CC(=O)N[C@@H](CCCNC(=N)N)C(=O)N[C@@H](CCCNC(=N)N)C(=O)N[C@H](Cc1ccc(I)cc1)C(=O)N[C@@H](Cc1ccc2ccccc2c1)C(N)=O`, on Melanocortin receptor 4, the Emax is less than 20%. Turning to `CC(=O)NC(Cc1ccccc1)C(=O)N[C@@H](CCCNC(=N)N)C(=O)N[C@H](Cc1ccc(I)cc1)C(=O)N1Cc2ccccc2C[C@H]1C(N)=O` (stereo in doubt), the Emax on Melanocortin receptor 4 was less than 20%. Same read-out and setting: then `CC(=O)N[C@@H](Cc1csc2ccccc12)C(=O)N[C@@H](CCCNC(=N)N)C(=O)N[C@H](Cc1ccc(I)cc1)C(=O)N[C@@H](Cc1csc2ccccc12)C(N)=O` (Ac-[Bta]R[dPhe(4-I)][Bta]-NH2), with less than 20%; and `CC(=O)N1Cc2ccccc2C[C@H]1C(=O)N[C@@H](CCCNC(=N)N)C(=O)N[C@H](Cc1ccc(I)cc1)C(=O)N[C@@H](Cc1csc2ccccc12)C(N)=O` (HELM PEPTIDE1{[ac].[Tic].R.[O=C([C@@H](Cc1ccc(I)cc1)N[*:1])[*:2]].[O=C([C@H](Cc1csc2ccccc12)N[*:1])[*:2]].[am]}$$$$V2.0), with less than 20%.

Regarding `CC(=O)NC(Cc1ccccc1)C(=O)N[C@@H](CCCNC(=N)N)C(=O)N[C@H](Cc1ccc(I)cc1)C(=O)N[C@H](Cc1ccc2ccccc2c1)C(N)=O` (stereo in doubt), the Emax on Melanocortin receptor 4 was less than 20%. In addition, the inhibition result in experiment [2] was “inactive”. `CC(=O)N[C@@H](Cc1cnc[nH]1)C(=O)N[C@@H](CCCNC(=N)N)C(=O)N[C@H](Cc1ccc(I)cc1)C(=O)NC(Cc1ccccc1)C(N)=O` (stereo in doubt): the Emax at Melanocortin receptor 4 was less than 20%.
